Measured values as given in ChEMBL document CHEMBL2057196, “Discovery of a novel class of potent human deoxyuridine triphosphatase inhibitors remarkably enhancing the antitumor activity of thymidylate synthase inhibitors” (J Med Chem, 2012).

Key:
[1] = target: T1, Deoxyuridine 5'-triphosphate nucleotidohydrolase, mitochondrial (Homo sapiens, UniProt P33316); experiment: Inhibition of human dUTPase assessed as production of [5-3H]dUMP from [5-3H]dUTP after 15 mins measured by HPLC analysis
T1 sequence (P33316 whole entry): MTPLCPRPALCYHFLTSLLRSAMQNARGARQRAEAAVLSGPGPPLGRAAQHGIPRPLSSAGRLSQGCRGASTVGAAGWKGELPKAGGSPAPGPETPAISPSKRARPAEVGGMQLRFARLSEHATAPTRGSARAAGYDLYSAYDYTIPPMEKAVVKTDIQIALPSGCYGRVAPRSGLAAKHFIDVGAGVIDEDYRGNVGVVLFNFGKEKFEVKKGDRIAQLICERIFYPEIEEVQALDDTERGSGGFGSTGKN

[2] = Potentiation of antiproliferative activity of FdUrd against human HeLaS3 cells assessed as compound concentration causing 50% reduction in 1 uM FdUrd T/C value after 24 hrs by crystal violet assay; format: functional, cell-based, HeLa S3
Outline: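 HeLa S3 cells seeded at 1500 cells/well and pre-incubated 24 h. Compound (1–100 μM) or DMSO added together with FdUrd (1 μM) for 24 h. Thymidine (30 μM) then added for a further 48 h. Crystal violet read-out at OD540. EC50 is the concentration that halves the FdUrd T/C (%), taken from the curve. Mean of three independent assays ± SD.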

MX1 [3] = experiment: Antitumor activity against human MX1 cells xenografted in Balb/c-A JcL-nu mouse assessed as tumor volume at 15 mg/kg/day by continuous infusion for 14 days measured on day 15 relative to control (reference value: 11.4 +/- 3.74); format: functional
MX1 [4] = experiment: Antitumor activity against human MX1 cells xenografted in Balb/c-A JcL-nu mouse assessed as tumor growth inhibition at 15 mg/kg/day by continuous infusion for 14 days measured on day 15 relative to control; format: functional; conditions: read-out: GI
MX1 [5] = experiment: Antitumor activity against human MX1 cells xenografted in Balb/c-A JcL-nu mouse assessed as tumor volume at 15 mg/kg/day by continuous infusion for 14 days measured on day 15 (reference value: 2048 +/- 693.7 mm3); format: functional
Outline: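 Five-week-old Balb/cA JcL-nu mice with MX-1 human breast carcinoma fragments (~2 mm) implanted sc by trocar, tumour maintained by sc serial transplantation. 5-FU given by continuous infusion via osmotic pump for 14 days; vehicle 2.5% DMA, 2.5% Tween 80, 10% Cremophor, 0.5% HPMC. Tumour size measured twice weekly; TV = length × width² × 0.5, read on day 15.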

[6] = Inhibition of Escherichia coli dUTPase
MX1 [7] = experiment: Potentiation of antitumor activity of 5-Fu against human MX1 cells xenografted in Balb/c-A JcL-nu mouse assessed as tumor volume at 300 mg/kg/day, po for 14 days measured on day 15 (reference value: 2048 +/- 693.7 mm3); format: functional
Outline: (§1)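 Five-week-old Balb/cA JcL-nu mice given sc MX-1 tumor fragments (~2 mm) by trocar. Treatment for 14 days: 5-FU 15 mg/kg/day by osmotic-pump continuous infusion, and/or oral compound. Vehicle was 2.5% DMA, 2.5% Tween 80, 10% Cremophor, 0.5% HPMC. Tumor size and body weight measured twice weekly. TV = length × width² × 0.5. RTV = TV day 15/day 0. IR = (1 − treated/control mean RTV) × 100.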

MX1 [8] = experiment: Antitumor activity against human MX1 cells xenografted in Balb/c-A JcL-nu mouse assessed as tumor growth inhibition at 300 mg/kg/day, po for 14 days measured on day 15 relative to control; format: functional; conditions: read-out: GI; outline: as §1
[9] = Antiproliferative activity against human HeLaS3 cells after 72 hrs by crystal violet assay; conditions: HeLa S3, 72 h
[10] = Half life in Balb/c-A mouse at 50 mg/kg, po in a solution containing 2.5% DMA, 2.5% Tween 80 and 10% cremophor EL; format: ADME, organism-based; set-up: dose 50 mg/kg, route oral; conditions: in vivo
Outline: (§2)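 Male Balb/c-A mice aged 6–9 weeks (n = 2), single oral dose; plasma drug levels measured by UPLC.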

[11] = Tmax in Balb/c-A mouse at 50 mg/kg, po in a solution containing 2.5% DMA, 2.5% Tween 80 and 10% cremophor EL; format: ADME, organism-based; set-up: dose 50 mg/kg, route oral; conditions: in vivo; outline: as §2
MX1 [12] = experiment: Potentiation of antitumor activity of 5-Fu against human MX1 cells xenografted in Balb/c-A JcL-nu mouse assessed as tumor growth inhibition at 300 mg/kg/day, po for 14 days measured on day 15 relative to control; format: functional; conditions: read-out: GI; outline: as §1
[13] = Cmax in Balb/c-A mouse at 50 mg/kg, po in a solution containing 2.5% DMA, 2.5% Tween 80 and 10% cremophor EL; format: ADME, organism-based; set-up: dose 50 mg/kg, route oral; conditions: in vivo; outline: as §2
MX1 [14] = experiment: Antitumor activity against human MX1 cells xenografted in Balb/c-A JcL-nu mouse assessed as decrease in tumor volume at 300 mg/kg/day, po for 14 days measured on day 15 relative to control (reference value: 11.4 +/- 3.74); format: functional; outline: as §1
Mus musculus = experiment: Toxicity in Balb/c-A JcL-nu mouse bearing human MX1 cells assessed as decrease in body weight at 300 mg/kg/day, po administered for 15 days and co-treated with 5-Fu; format: organism-based; set-up: route oral; conditions: in vivo, 336 h, in the assay text read “for 14 days” for “for 15 days”; outline: as §1
MX1 [15] = experiment: Antitumor activity against human MX1 cells xenografted in Balb/c-A JcL-nu mouse assessed as tumor volume at 300 mg/kg/day, po for 14 days measured on day 15 (reference value: 2048 +/- 693.7 mm3); format: functional; outline: as §1
MX1 [16] = experiment: Potentiation of antitumor activity of 5-Fu against human MX1 cells xenografted in Balb/c-A JcL-nu mouse assessed as decrease in tumor volume at 300 mg/kg/day, po for 14 days measured on day 15 relative to control (reference value: 11.4 +/- 3.74); format: functional; outline: as §1
[17] = AUCt in Balb/c-A mouse at 50 mg/kg, po in a solution containing 2.5% DMA, 2.5% Tween 80 and 10% cremophor EL; format: ADME, organism-based; set-up: dose 50 mg/kg, route oral; conditions: plasma; outline: as §2
[18] = Antiproliferative activity against human HeLaS3 cells at 30 uM after 72 hrs by crystal violet assay; format: functional, HeLa S3
Outline: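 HeLa S3 cells grown in RPMI1640 with 10% FBS, seeded at 1500 cells/well and left 24 h at 37 °C, 5% CO2. Compound (1–100 μM) or DMSO vehicle added, then 72 h incubation. Growth read by crystal violet staining, OD540. […] Average of three independent assays.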

[19] = Homo sapiens, HeLa S3, 24 h, read-out: EC50

Row | SMILES | IC50 [1] [µM] | EC50 [2, 19] [µM] | other results
1 | CC(C)(CCCOCn1ccc(=O)[nH]c1=O)NS(=O)(=O)c1ccccc1Cl | 9.4 | 7.93 | –
2 | O=c1[nH]cc(F)c(=O)[nH]1 [FLUOROURACIL] | – | – | Ratio (MX1 [3]): 9.13; inhibition in vivo at 15 mg/kg/day (MX1 [4]): 20%; Activity (MX1 [5]): 1645 mm3
3 | CC(C)(CCCOCn1ccc(=O)[nH]c1=O)NS(=O)(=O)c1cccc(Cl)c1 | 4.5 | 3.96 | –
4 | COc1cccc(S(=O)(=O)NC(C)(C)CCCOCn2ccc(=O)[nH]c2=O)c1 | 1.2 | 1.1 | –
5 | COc1cc(C)ccc1S(=O)(=O)NC(C)(C)CCCOCn1ccc(=O)[nH]c1=O | 19.5 | 14.1 | –
6 | CC(C)(CCCOCn1ccc(=O)[nH]c1=O)NS(=O)(=O)c1cccc(OCC2CC2)c1 | 0.035 | 0.18 | –
7 | CC(C)(NS(=O)(=O)CCCOCn1ccc(=O)[nH]c1=O)c1cccc(OCC2CC2)c1 | 0.34 | 0.45 | –
8 | O=c1ccn(COCCOS(=O)(=O)NS(=O)(=O)c2ccccc2)c(=O)[nH]1 | 3.1 | – | EC50 ([2]; hela s3): Not Active
9 | CC(C)(CCCOCn1ccc(=O)[nH]c1=O)NS(=O)(=O)c1ccc(Cl)cc1 | 5.7 | 4.97 | –
10 | CC(NS(=O)(=O)CCCOCn1ccc(=O)[nH]c1=O)c1cccc(OCC2CC2)c1 (racemic) | 0.062 | 0.14 | –
11 | O=c1ccn([C@H]2C[C@H](O)[C@@H](COP(=O)(O)CP(=O)(O)OP(=O)(O)OCc3ccccc3)O2)c(=O)[nH]1 | – | – | Ki [6]: 0.3 µM
12 | O=c1ccn(COCCOC(c2ccccc2)(c2ccccc2)c2ccccc2)c(=O)[nH]1 | > 100 | – | –
13 | C[C@H](NS(=O)(=O)CCCOCn1ccc(=O)[nH]c1=O)c1cccc(OCC2CC2)c1 | 2.5 | 4.15 | –
14 | C[C@@H](NS(=O)(=O)CCCOCn1ccc(=O)[nH]c1=O)c1ccc(F)c(OCC2CC2)c1 | 0.021 | 0.075 | Activity (MX1 [7]): 299.7 mm3; inhibition in vivo at 300 mg/kg/day (MX1 [8]): -30.9%; IC50 [9]: 28.3 µM; half-life [10]: 84 min; Tmax [11]: 30 min; inhibition in vivo at 300 mg/kg/day (MX1 [12]): 83%; Cmax [13]: 15.1 µM; Ratio (MX1 [14]): 14.9; Activity (Mus musculus): Non-toxic; Activity (MX1 [15]): 2698 mm3; Ratio (MX1 [16]): 1.94; AUC(0-t) [17]: 24.9 µM·h
15 | C[C@@H](NS(=O)(=O)CCCOCn1ccc(=O)[nH]c1=O)c1cccc(OCC2CC2)c1 | 0.04 | 0.066 | –
16 | CC(C)(C)[Si](C)(C)OCCOCn1ccc(=O)[nH]c1=O | 100 | – | –
17 | CC(C)(CCCOCn1ccc(=O)[nH]c1=O)NS(=O)(=O)c1ccccc1 | – | 5.1 | T/C [18]: 96%; EC50 ([2]; hela s3): Dose-dependent effect
18 | COc1ccc(S(=O)(=O)NC(C)(C)CCCOCn2ccc(=O)[nH]c2=O)cc1 | 18.2 | 14.9 | –
19 | O=c1ccn([C@H]2C[C@H](O)[C@@H](COP(=O)(O)NP(=O)(O)OP(=O)(O)O)O2)c(=O)[nH]1 | – | – | Ki [6]: 5 µM
